Screening data: PubChem BioAssay, SRMLSC
Sampled rows, rich in hits. Any-hit rate of the full collection: about 4.3%.
BB579 growth dn – chemicals that inhibit yeast BB579 growth in restrictive medium (lifespan-shortening candidates); S. cerevisiae BB579 growth, OD615, 48 h; inhibition, % at 10 µM; 0.51% of 140,000 active; AID 804;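 active = inhibition above a set limit, 3 SD over the mean compound inhibition, cut at about 44% in these data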
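test system = yeast BB579 (DeaD) | buffer or medium = restrictive CSMM-D medium | doses = single compound dose of 10 µM, 0.25% DMSO final | times = 4 h preincubation and 48 h exposure at 30 °C | technique = culture absorbance at 615 nm | benchmarks = amphotericin B 10 µg/mL, positive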
WT yeast gro inh – growth inhibition of WT yeast, mitochondrial fusion screen; 2.1% of 190,000 active; mitochondrial fusion phenotypic screen, WT strain; inhibition, % at 10 µM; in the data active = inhibition above about 58%; tested in S. cerevisiae
Yeast lifespan up – yeast lifespan extension | S. cerevisiae growth with nicotinamide, OD615; deaD strain in restrictive glucose medium | inhibition of the nicotinamide effect, % at 10 µM | 0.68% of 130,000 active;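 active = inhibition above a set limit, placed 3 SD over the median of all compounds, cut at about 26% in these data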;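 also: 0% = nicotinamide-treated wells and 100% = cells grown without nicotinamide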
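Assay system: engineered S. cerevisiae DeaD replicative-lifespan strain, galactose-grown log-phase cells; Buffer or medium: CSMM-D glucose medium, restrictive; Probe or stimulus: nicotinamide 1.5 mM; Compound: single dose 10 µM compound, 0.25% DMSO; Schedule: 4 h preincubation then 48 h treatment at 30 °C; Technique: OD615 measurement.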
RAM network inh – blocks the yeast RAM network | inhibition, % at 50 µM | S. cerevisiae dse1pr::URA3 reporter, 5-FOA growth OD615, 2 d; analog-sensitive cbk1-as2 kinase mutant strain | 1.8% of 190,000 active | AID 868;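 active = inhibition above a set limit, 3 SD over mean compound inhibition, cut at about 8.4% in these data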;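 also: 0% = DMSO-only wells with no growth and 100% = 10 µM 1-NA-PP1 full growth; inhibition rescues growth on 5-FOA so higher OD means more RAM inhibition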
* = called active by the depositor.

What do the screens show for `CCOC(=O)c1sc2ccccc2c1OC(=O)c1ccccc1OC`?
BB579 growth dn: -25.5; WT yeast gro inh: 19.9; Yeast lifespan up: 16.4; RAM network inh: 10.4*

What do the screens show for `CCOc1ccc(Cc2c(Cl)nc(SC)nc2OC)cc1`?
BB579 growth dn: 4.1; WT yeast gro inh: 46.5; Yeast lifespan up: -7.5; RAM network inh: 9.4*

What do the screens show for `c1ccc2c(c1)[nH]c1c(N3CCCC3)ncnc12`?
BB579 growth dn: -4.3; WT yeast gro inh: 69.3*; Yeast lifespan up: -20.1; RAM network inh: 0.1

What do the screens show for `CC(C)(O)C#Cc1ccc(CN2CCN(C3CCCC3)C(CCO)C2)cc1` (centres undefined)?
WT yeast gro inh: 0.1; RAM network inh: -0.2

Results for Clc1ccc2[nH]c3c(c2c1)CCc1cn[nH]c1-3 ?
BB579 growth dn: 100.3*; WT yeast gro inh: 25.3; Yeast lifespan up: -29.4; RAM network inh: 1.4

What do the screens show for `Cc1ccccc1CSc1nnc(-c2ccncc2)o1`?
WT yeast gro inh: -2.6; RAM network inh: 0.0

How did COc1cccc(-c2nnc(NC(=O)c3cccc(F)c3)o2)c1 do in these assays?
WT yeast gro inh: 61.7

Results for Cc1oc(C(C)(C)C)cc1C(=O)Nc1cccc(/C=C\C(=O)O)c1 ?
BB579 growth dn: -61.3; WT yeast gro inh: -11.4; Yeast lifespan up: 6.2; RAM network inh: 6.1

What do the screens show for `C/C(=N\NC(=O)c1ccccc1[N+](=O)[O-])c1ccc(Br)s1`?
WT yeast gro inh: 0.2; RAM network inh: 4.1

How did CC(NC(=O)CSc1nc(=O)cc(N)n1CCc1ccccc1)c1ccccc1 (centres undefined) do in these assays?
BB579 growth dn: -33.7; WT yeast gro inh: 59.3*; Yeast lifespan up: -35.3; RAM network inh: 1.2

What do the screens show for `COC(=O)Cc1ccc(NC(=S)NCc2cccc(OC)c2)cc1`?
WT yeast gro inh: -6.1; RAM network inh: 1.3

What do the screens show for `COC(=O)c1cc(=O)n(-c2ccccc2)c(=Nc2ccccc2)s1`?
BB579 growth dn: -32.0; WT yeast gro inh: -22.3; Yeast lifespan up: 32.9*; RAM network inh: -0.9

What do the screens show for `O=C1c2ccccc2CCC12N=NCC2c1ccc(Br)cc1` (centres undefined)?
BB579 growth dn: -26.1; WT yeast gro inh: 68.2*; Yeast lifespan up: -4.7; RAM network inh: 1.7

Results for Cc1ccc(Oc2nc(CN3CCOCC3)nc3sc4c(c23)CCC(C)C4)cc1 (centres undefined) ?
BB579 growth dn: 5.9; WT yeast gro inh: 63.1*; Yeast lifespan up: 13.7; RAM network inh: -0.6

Results for CC1=NN(c2ccc(Cl)cc2)C(=O)/C1=C\c1cccn1-c1ccc(S(N)(=O)=O)cc1 ?
BB579 growth dn: -49.5; WT yeast gro inh: 81.2*; Yeast lifespan up: -3.5; RAM network inh: 3.2

Results for CCC1(c2ccccc2)NC(=O)N(Cc2ccc(C(=O)OC)cc2)C1=O (centres undefined) ?
BB579 growth dn: -19.4; WT yeast gro inh: -23.4; Yeast lifespan up: 3.6; RAM network inh: 0.1

How did Cc1ccc(C)c(N2CCN(S(=O)(=O)c3c(C)noc3/C=C/N(C)C)CC2)c1 do in these assays?
BB579 growth dn: -14.6; WT yeast gro inh: 44.2; Yeast lifespan up: 35.8*; RAM network inh: -0.8

Results for Cc1ccccc1OCc1nc(-c2ccc(NC(=O)c3ccco3)cc2)no1 ?
BB579 growth dn: -39.3; WT yeast gro inh: 35.5; Yeast lifespan up: -8.5; RAM network inh: 2.7

Results for Cc1cc(-c2sccc2Br)nc(-n2cccc2)n1 ?
WT yeast gro inh: 68.9*; RAM network inh: 1.6

How did Cc1ccc2nc(/C(C#N)=C\c3ccc([N+](=O)[O-])o3)[nH]c2c1 do in these assays?
BB579 growth dn: 99.1*; WT yeast gro inh: 4.0; Yeast lifespan up: -21.9; RAM network inh: -0.9

What do the screens show for `Cc1sc(NC(=O)c2ccco2)c(C(c2ccc(F)cc2)N2CCN(C)CC2)c1C` (centres undefined)?
WT yeast gro inh: 95.0*; RAM network inh: -1.0

Results for C=CCc1cccc(CNc2c(C)cc(C)cc2C)c1O ?
WT yeast gro inh: 14.2; RAM network inh: 0.8

How did Cc1cc(=O)[nH]c(Sc2c(-c3ccccc3)c3ccccc3[nH]c2=O)n1 do in these assays?
BB579 growth dn: -7.7; WT yeast gro inh: -10.3; Yeast lifespan up: -11.2; RAM network inh: 8.7*

Results for O=C(COC(=O)C(Cc1ccccc1)NC(=O)c1ccc(Cl)cc1)c1ccc(Cl)cc1 (centres undefined) ?
BB579 growth dn: -16.6; WT yeast gro inh: 9.8; Yeast lifespan up: 3.4; RAM network inh: 9.1*

Results for CCOC(=O)c1c(CN2CCN(Cc3ccccc3)CC2)n(C)c2cc(Br)c(OC)cc12 ?
BB579 growth dn: -13.9; WT yeast gro inh: 94.7*; Yeast lifespan up: -7.5; RAM network inh: -0.1

Results for O=C(NC1CCCc2ccccc21)C(Cc1ccccc1)NS(=O)(=O)c1cccs1 (centres undefined) ?
BB579 growth dn: -41.3; WT yeast gro inh: -8.2; Yeast lifespan up: 2.0; RAM network inh: 3.8

Results for CC(=O)C(=Nc1ccccc1Cl)NNc1ccc(Cl)cc1 ?
BB579 growth dn: -56.3; WT yeast gro inh: 60.0*; RAM network inh: 5.1

How did CSc1nc(Sc2cccc(Cl)c2)c2ccccc2n1 do in these assays?
BB579 growth dn: -32.9; WT yeast gro inh: 58.5*; Yeast lifespan up: -23.1; RAM network inh: 8.2

How did c1ccc2c3c([nH]c2c1)-c1[nH]ncc1CC3 do in these assays?
BB579 growth dn: -12.4; WT yeast gro inh: 12.4; Yeast lifespan up: -12.7; RAM network inh: -1.8

What do the screens show for `CCOC(=O)c1c(C)n(C)c2ccc(OCC(O)CN3CCN(C)CC3)cc12` (centres undefined)?
BB579 growth dn: -23.4; WT yeast gro inh: 7.9; Yeast lifespan up: -2.5; RAM network inh: 0.5

Results for CCn1c(CCNC(=O)c2cccs2)n[nH]c1=S ?
BB579 growth dn: -9.8; WT yeast gro inh: 12.7; Yeast lifespan up: 6.8; RAM network inh: 0.9

How did CC(C)=NOCc1ccc(-c2cn([C@@H]3COC[C@H]3O)nn2)cc1 do in these assays?
BB579 growth dn: -49.3; WT yeast gro inh: -13.2; Yeast lifespan up: 8.0; RAM network inh: 2.7

Results for CC(C)CNC(=O)c1cccc(NC(=O)Cc2ccc(Br)cc2)c1 ?
BB579 growth dn: -39.0; WT yeast gro inh: 8.6; Yeast lifespan up: -3.6; RAM network inh: 1.1

How did COCCCNC(=O)/C=C1\Sc2ccccc2N(Cc2ccccc2F)C1=O do in these assays?
WT yeast gro inh: 5.7; RAM network inh: 2.5

What do the screens show for `CCN1C(=O)S/C(=C/c2ccc(Sc3nc4ccccc4[nH]3)o2)C1=O`?
BB579 growth dn: -49.4; WT yeast gro inh: 9.9; Yeast lifespan up: 8.2; RAM network inh: 2.2

How did OC(CNCCc1ccc(C(F)(F)F)cc1)COc1cccc2ccccc12 (centres undefined) do in these assays?
BB579 growth dn: -3.8; WT yeast gro inh: 94.4; Yeast lifespan up: -5.9; RAM network inh: -1.4
